These results are taken from paper PMC3375352 (Journal of Medicinal Chemistry, 2012).

Each structure is given as a SMILES string.

The conditions of data set [1]: cited from earlier work.
Data set [2] relates to U2OS (human osteosarcoma). The experiment in a line: MTT cytotoxicity assay, U2OS. It is filed as cell-based. As to conditions: read-out: IC50 U2OS, 72 h continuous treatment. The procedure, abridged: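 Cells were grown as adherent monolayers in DMEM with 10% FBS and 1% penicillin/streptomycin at 37 °C, humidified 5% CO₂. 2000 cells/well were seeded and left for 24 h. Medium was replaced with test compound dilutions from 1–3 mM aqueous stocks for 72 h. MTT (0.8 mg/mL in DMEM) was added for 4 h, and formazan was dissolved in DMSO with 10% pH 10.5 glycine buffer. A555 was normalised to Pt-free controls and IC50 interpolated from % viability curves. Values are means of ≥3 independent experiments, each with six replicates per concentration; errors are standard deviations.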

The next data set relates to HeLa cells. The experiment in a line: cellular platinum uptake by GFAAS. It is filed as cell-based, human. As to conditions: 10 µM, 4 h exposure. The procedure, abridged: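 HeLa cells were seeded at 3×10⁵ cells/well, grown 48 h, then exposed to test compound (10 µM final) for 4 h. Cell-free medium wells served as blanks for nonspecific Pt adsorption, and parallel wells were trypsinised and counted with trypan blue. Wells were washed twice with pH 7.4 PBS and digested in hot (≈90 °C) concentrated nitric acid for 2 h. Pt was measured by GFAAS, blank-subtracted and normalised per cell; errors were derived by error propagation.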

In data set [3] the test system is nuclear DNA of HeLa cells. The experiment in a line: intracellular DNA platination by GFAAS. The settings on record: 100 µM for 4 h, then 16 h in platinum-free medium. It is filed as cell-based, human. The method, boiled down: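 Five million HeLa cells were seeded, treated next day, and floating plus attached cells were pooled (trypsin), pelleted at 4 °C and washed with ice-cold PBS. Cells were lysed in DNAzol with 100 µg/mL RNase A. DNA was ethanol-precipitated, redissolved in 8 mM NaOH and quantified by UV-visible spectroscopy, and Pt was measured by GFAAS (pmol Pt/µg DNA). Values are means ± SD of ≥3 experiments.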

Regarding `N.N.O=C([O-])C1(C(=O)[O-])CCC1.[Pt+2]` [carboplatin], the stability in water entry in data set [1] was “stable for up 60 d”.
Take `N.N.[Cl][Pt][Cl]` [cisplatin, cis-diamminedichloroplatinum(II)]: the IC50 in data set [2] was 5 ± 2 µM. Also, the “HeLa Cellular Uptake” value in the data set on HeLa cells was found to be 14 ± 2 ng Pt/10^6 cells. The Pt/DNA in data set [3] was 1.58 ± 0.97 pmol/µg.
